Test results: ChEMBL document CHEMBL1149292, “A rational utilization of high-throughput screening affords selective, orally bioavailable 1-benzyl-3-carboxyazetidine sphingosine-1-phosphate-1 receptor agonists” (J Med Chem, 2004)
Calls of active or inactive are those of the source. The rule behind the calls is not given here.

Legend:
[1] = test system: Rattus norvegicus; test: Decrease in peripheral blood lymphocyte counts in femoral artery cannulated Lewis rat at 3 mg/kg, po after 72 hrs; type: functional
In short: (§1)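 Femoral artery cannulated Lewis rats (n = 3) given a single 3 mpk oral dose. PBL counts and plasma compound concentration sampled over time up to 72 h postdose. A repeat 3 mpk po challenge was given to the same animals.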

[2] = Plasma concentration in Lewis rat at 1 mg/kg, po after 24 hrs; type: ADME, organism-based; parameters: dose 1 mg/kg, route oral
In short: (§2)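 Rat oral dose-titration at 1–30 mpk po. Peripheral blood lymphocyte counts and plasma compound concentrations determined 24 h postdose.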

[3] = test system: Rattus norvegicus; test: Decrease in peripheral blood lymphocyte counts in femoral artery cannulated Lewis rat at 3 mg/kg, po after 56 hrs; type: functional; in short: as §1
[4] = target: Sphingosine 1-phosphate receptor 5 (Homo sapiens, UniProt Q9H228); test: Displacement of [33P]sphingosine 1 phosphate from human S1P5 receptor expressed in CHO cells; type: cell-based
In short: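 Competition binding with [33P]-labeled S1P on membranes of CHO cells stably expressing each human S1P receptor. Values are the mean of n = 3 determinations.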

[5] = test system: Canis familiaris; test: Maximal decrease in peripheral blood lymphocyte in Beagle dog at 1 mg/kg, po after 24 hrs; type: functional, organism-based; parameters: dose 1 mg/kg; conditions: Canis lupus familiaris
In short: (§3)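 Complete blood counts run alongside plasma concentrations after a single 1.0 mpk oral dose in beagle dog or rhesus monkey. Lymphocyte counts followed over time, with PBL lowering assessed at 24 h postdose.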

[6] = test system: Rattus norvegicus; test: Decrease in peripheral blood lymphocyts in Lewis rat at 10 mg/kg, po after 24 hrs relative to control; type: functional; parameters: scale not given: the % may be the effect or the level left; in short: as §2
[7] = Half life in rhesus monkey at 1 mg/kg, po and 0.5 mg/kg, iv; conditions: in vivo
[8] = Cmax in rat at 2 mg/kg, po and 1 mg/kg, iv; type: ADME, organism-based; conditions: in vivo
In short: (§4)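 Rat PK at 2.0 mpk po and 1.0 mpk iv. Plasma compound levels measured.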

[9] = target: Sphingosine 1-phosphate receptor 2 (Homo sapiens, UniProt O95136); test: Displacement of [33P]sphingosine 1 phosphate from human S1P2 receptor expressed in CHO cells; type: cell-based
[10] = test system: Rattus norvegicus; test: Decrease in peripheral blood lymphocyte counts in femoral artery cannulated Lewis rat at 3 mg/kg, po after 6 hrs; type: functional; in short: as §1
[11] = Plasma concentration in femoral artery cannulated Lewis rat at 3 mg/kg, po after 72 hrs; type: ADME, organism-based; parameters: dose 3 mg/kg, route oral
In short: (§5)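 Femoral artery cannulated Lewis rats (n = 3) got a single 3 mpk oral dose. Compound plasma concentration (nM) was measured serially over time up to 72 h postdose. Peripheral blood lymphocyte counts were taken in parallel at the same time points. The same animals were later given a second 3 mpk oral dose.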

[12] = Plasma concentration in femoral artery cannulated Lewis rat at 3 mg/kg, po after 6 hrs; type: ADME, organism-based; parameters: dose 3 mg/kg, route oral; in short: as §5
[13] = Plasma clearance in rhesus monkey at 1 mg/kg, po and 0.5 mg/kg, iv; type: ADME, organism-based, Macaca mulatta
In short: (§6)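 Single-dose PK at 1.0 mpk po and 0.5 mpk iv. Plasma compound levels measured.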

[14] = Plasma concentration in femoral artery cannulated Lewis rat at 3 mg/kg, po after 8 hrs; type: ADME, organism-based; parameters: dose 3 mg/kg, route oral; in short: as §5
[15] = Volume of distribution at steady state in Beagle dog at 1 mg/kg, po and 0.5 mg/kg, iv; type: ADME, organism-based, Canis lupus familiaris; conditions: in vivo, read-out: Vdss
[16] = test system: Rattus norvegicus; test: Decrease in peripheral blood lymphocyte counts in femoral artery cannulated Lewis rat at 3 mg/kg, po after 20 hrs; type: functional; in short: as §1
[17] = test system: Rattus norvegicus; test: Decrease in peripheral blood lymphocyte counts in femoral artery cannulated Lewis rat at 3 mg/kg, po after 12 hrs; type: functional; in short: as §1
[18] = test system: Rattus norvegicus; test: Decrease in peripheral blood lymphocyte counts in femoral artery cannulated Lewis rat at 3 mg/kg, po after 48 hrs; type: functional; in short: as §1
[19] = test system: Rattus norvegicus; test: Decrease in peripheral blood lymphocyte counts in Lewis rat at 10 mg/kg, po after 24 hrs; type: functional; in short: as §2
[20] = test system: Mus musculus; test: Decrease in peripheral blood lymphocytes in po dosed mouse after 3 hrs; type: functional
In short: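 Compound given orally to mice. Peripheral blood lymphocyte counts taken 3 h after dosing, expressed as average percent decrease in n = 3 animals versus controls (n = 3). ED50 from dose-titration.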

[21] = Plasma concentration in Lewis rat at 10 mg/kg, po after 24 hrs; type: ADME, organism-based; parameters: dose 10 mg/kg, route oral; in short: as §2
[22] = test system: Rattus norvegicus; test: Decrease in peripheral blood lymphocyte counts in Lewis rat at 30 mg/kg, po after 24 hrs; type: functional; in short: as §2
[23] = Plasma concentration in femoral artery cannulated Lewis rat at 3 mg/kg, po after 20 hrs; type: ADME, organism-based; parameters: dose 3 mg/kg, route oral; in short: as §5
[24] = Plasma concentration in femoral artery cannulated Lewis rat at 3 mg/kg, po after 32 hrs; type: ADME, organism-based; parameters: dose 3 mg/kg, route oral; in short: as §5
[25] = Bioavailability in rat at 2 mg/kg, po and 1 mg/kg, iv; type: ADME, organism-based; conditions: in vivo; in short: as §4
[26] = test system: Rattus norvegicus; test: Decrease in peripheral blood lymphocyte counts in femoral artery cannulated Lewis rat at 3 mg/kg, po after 2 hrs; type: functional; in short: as §1
[27] = target: Sphingosine 1-phosphate receptor 1 (Homo sapiens, UniProt P21453); test: Displacement of [33P]sphingosine 1 phosphate from human S1P1 receptor expressed in CHO cells; type: cell-based
[28] = test system: Rattus norvegicus; test: Decrease in peripheral blood lymphocytes in Lewis rat at 1 mg/kg, po after 24 hrs relative to control; type: functional; parameters: scale not given: the % may be the effect or the level left; in short: as §2
[29] = Plasma concentration in femoral artery cannulated Lewis rat at 3 mg/kg, po after 0.25 hrs; type: ADME, organism-based; parameters: dose 3 mg/kg, route oral; in short: as §1
[30] = Plasma concentration in Lewis rat at 3 mg/kg, po after 24 hrs; type: ADME, organism-based; parameters: dose 3 mg/kg, route oral; in short: as §2
[31] = Plasma concentration in femoral artery cannulated Lewis rat at 3 mg/kg, po after 56 hrs; type: ADME, organism-based; parameters: dose 3 mg/kg, route oral; in short: as §5
[32] = Cmax in rhesus monkey at 1 mg/kg, po and 0.5 mg/kg, iv; type: ADME, organism-based, Macaca mulatta; conditions: in vivo; in short: as §6
[33] = Plasma concentration in femoral artery cannulated Lewis rat at 3 mg/kg, po after 12 hrs; type: ADME, organism-based; parameters: dose 3 mg/kg, route oral; in short: as §5
[34] = Plasma concentration in femoral artery cannulated Lewis rat at 3 mg/kg, po after 4 hrs; type: ADME, organism-based; parameters: dose 3 mg/kg, route oral; in short: as §5
[35] = test system: Rattus norvegicus; test: Decrease in peripheral blood lymphocyte counts in femoral artery cannulated Lewis rat at 3 mg/kg, po after 8 hrs; type: functional; in short: as §1
[36] = Volume of distribution at steady state in rat at 2 mg/kg, po and 1 mg/kg, iv; type: ADME, organism-based; conditions: in vivo, read-out: Vdss
[37] = test system: Rattus norvegicus; test: Decrease in peripheral blood lymphocyte counts in femoral artery cannulated Lewis rat at 3 mg/kg, po after 1 hr; type: functional; in short: as §1
[38] = target: Sphingosine 1-phosphate receptor 3 (Homo sapiens, UniProt Q99500); test: Displacement of [33P]sphingosine 1 phosphate from human S1P3 receptor expressed in CHO cells; type: cell-based
[39] = Bioavailability in rhesus monkey at 1 mg/kg, po and 0.5 mg/kg, iv; type: ADME, organism-based, Macaca mulatta; conditions: in vivo; in short: as §6
[40] = test system: Rattus norvegicus; test: Decrease in peripheral blood lymphocyte counts in femoral artery cannulated Lewis rat at 3 mg/kg, po after 24 hrs; type: functional; in short: as §1
[41] = Volume of distribution at steady state in rhesus monkey at 1 mg/kg, po and 0.5 mg/kg, iv; type: ADME, organism-based, Macaca mulatta; conditions: in vivo, read-out: Vdss
[42] = test system: Rattus norvegicus; test: Decrease in peripheral blood lymphocytes in Lewis rat at 30 mg/kg, po after 24 hrs relative to control; type: functional; parameters: scale not given: the % may be the effect or the level left; in short: as §2
[43] = test system: Rhesus monkey; test: Maximal decrease in peripheral blood lymphocyte in rhesus monkey at 1 mg/kg, po after 24 hrs; type: functional, organism-based; parameters: dose 1 mg/kg; conditions: Macaca mulatta; in short: as §3
[44] = test system: Rattus norvegicus; test: Decrease in peripheral blood lymphocytes in Lewis rat at 3 mg/kg, po after 24 relative to hrs control; type: functional; parameters: scale not given: the % may be the effect or the level left; in short: as §2
[45] = test system: Rattus norvegicus; test: Decrease in peripheral blood lymphocyte counts in femoral artery cannulated Lewis rat at 3 mg/kg, po after 16 hrs; type: functional; in short: as §1

Sphingosine 1-phosphate receptor 3, sequence (Q99500 whole entry): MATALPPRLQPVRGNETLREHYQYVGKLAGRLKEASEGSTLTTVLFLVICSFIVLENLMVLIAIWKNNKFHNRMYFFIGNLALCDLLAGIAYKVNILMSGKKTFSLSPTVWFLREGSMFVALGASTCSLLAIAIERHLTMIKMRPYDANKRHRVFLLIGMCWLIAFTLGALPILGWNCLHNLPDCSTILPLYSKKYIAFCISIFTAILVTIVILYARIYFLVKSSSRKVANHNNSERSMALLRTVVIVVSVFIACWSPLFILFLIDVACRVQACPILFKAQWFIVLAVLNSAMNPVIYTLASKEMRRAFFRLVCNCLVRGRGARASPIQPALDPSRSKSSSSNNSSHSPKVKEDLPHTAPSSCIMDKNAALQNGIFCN
Sphingosine 1-phosphate receptor 2, sequence (O95136 whole entry): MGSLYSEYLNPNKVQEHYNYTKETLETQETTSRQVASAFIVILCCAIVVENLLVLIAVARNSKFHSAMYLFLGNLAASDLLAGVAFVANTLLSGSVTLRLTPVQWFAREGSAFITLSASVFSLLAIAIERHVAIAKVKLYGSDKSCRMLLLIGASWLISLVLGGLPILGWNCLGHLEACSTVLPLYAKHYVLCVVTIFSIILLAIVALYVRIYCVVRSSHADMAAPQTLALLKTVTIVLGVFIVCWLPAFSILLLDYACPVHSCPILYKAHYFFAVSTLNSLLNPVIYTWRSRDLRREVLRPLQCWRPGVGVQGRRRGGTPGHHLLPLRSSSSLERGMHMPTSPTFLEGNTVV
Sphingosine 1-phosphate receptor 5, sequence (Q9H228 whole entry): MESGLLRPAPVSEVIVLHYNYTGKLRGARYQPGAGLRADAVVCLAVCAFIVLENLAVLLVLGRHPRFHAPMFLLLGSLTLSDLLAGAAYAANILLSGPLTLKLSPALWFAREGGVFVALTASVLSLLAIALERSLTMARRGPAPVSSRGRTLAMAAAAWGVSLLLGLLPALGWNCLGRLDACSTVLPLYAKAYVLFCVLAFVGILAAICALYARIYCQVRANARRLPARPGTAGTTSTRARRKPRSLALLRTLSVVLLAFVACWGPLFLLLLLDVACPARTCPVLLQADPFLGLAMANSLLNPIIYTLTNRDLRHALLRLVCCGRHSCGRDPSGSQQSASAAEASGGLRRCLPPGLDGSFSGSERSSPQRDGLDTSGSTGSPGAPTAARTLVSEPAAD
Sphingosine 1-phosphate receptor 1, sequence (P21453 whole entry): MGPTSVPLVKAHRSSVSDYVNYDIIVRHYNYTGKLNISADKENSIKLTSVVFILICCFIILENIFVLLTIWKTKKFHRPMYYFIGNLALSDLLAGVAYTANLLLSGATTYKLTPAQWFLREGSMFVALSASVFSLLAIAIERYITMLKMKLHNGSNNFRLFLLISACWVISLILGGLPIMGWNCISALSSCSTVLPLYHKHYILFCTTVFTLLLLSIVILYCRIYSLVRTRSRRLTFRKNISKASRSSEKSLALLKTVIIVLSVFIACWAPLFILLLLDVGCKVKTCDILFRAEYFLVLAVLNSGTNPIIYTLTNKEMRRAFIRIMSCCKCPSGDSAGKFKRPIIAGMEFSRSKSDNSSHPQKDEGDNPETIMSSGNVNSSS

Which Activity [1] does the source give for `O=C(O)C1CN(Cc2ccc(OCc3cc(-c4ccccc4)c(C(F)(F)F)s3)cc2)C1` here?
Its Activity is 7000 µL⁻¹.

What about the concentration at 24 h [2] of the same compound?
Its concentration at 24 h is 22 nM.

And the Activity [3]?
The Activity was 4270 µL⁻¹.

And the IC50 [4]?
The IC50 was 23 nM (antagonist).

What about the Activity [5] of the same compound?
The Activity was “Active”.

And the Activity [6]?
Its Activity is 78%.

What about the half-life [7] of the same compound?
The half-life was 750 min.

What about the Cmax [8] of the same compound?
Its Cmax is 300 nM.

What about the IC50 [9] of the same compound?
Its IC50 is greater than 10 µM.

What about the Activity [10] of the same compound?
The Activity was 1330 µL⁻¹.

What about the concentration at 72 h [11] of the same compound?
The concentration at 72 h was 8 nM.

And the concentration at 6 h [12]?
Its concentration at 6 h is 380 nM.

What about the clearance [13] of the same compound?
The clearance was 1.5 mL/min/kg.

What about the concentration at 8 h [14] of the same compound?
The concentration at 8 h was 310 nM.

And the Vd [15]?
The Vd was 1.6 L/kg.

What about the Activity [16] of the same compound?
The Activity was 1530 µL⁻¹.

What about the Activity [17] of the same compound?
Its Activity is 1530 µL⁻¹.

And the Activity [18]?
Its Activity is 4000 µL⁻¹.

What about the Activity [19] of the same compound?
Its Activity is 1530 µL⁻¹.

And the ED50 [20]?
The ED50 was 0.44 mg/kg.

And the concentration at 24 h [21]?
Its concentration at 24 h is 370 nM.

And the Activity [22]?
Its Activity is 1430 µL⁻¹.

What about the concentration at 20 h [23] of the same compound?
The concentration at 20 h was 150 nM.

What about the concentration at 32 h [24] of the same compound?
The concentration at 32 h was 34 nM.

What about the bioavailability [25] of the same compound?
Its bioavailability is 79%.

What about the Activity [26] of the same compound?
The Activity was 1770 µL⁻¹.

What about the IC50 [27] of the same compound?
Its IC50 is 1.2 nM (antagonist).

And the Activity [28]?
Its Activity is 68%.

And the concentration at 0.25 h [29]?
Its concentration at 0.25 h is 72 nM.

What about the concentration at 24 h [30] of the same compound?
The concentration at 24 h was 95 nM.

What about the concentration at 56 h [31] of the same compound?
The concentration at 56 h was 10 nM.

And the Cmax [32]?
The Cmax was 1800 nM.

And the concentration at 12 h [33]?
The concentration at 12 h was 280 nM.

What about the concentration at 4 h [34] of the same compound?
Its concentration at 4 h is 320 nM.

What about the Activity [35] of the same compound?
Its Activity is 1470 µL⁻¹.

What about the Vd [36] of the same compound?
The Vd was 10 L/kg.

What about the Activity [37] of the same compound?
Its Activity is 3330 µL⁻¹.

And the IC50 [38]?
The IC50 was 530 nM (antagonist).

And the bioavailability [39]?
Its bioavailability is 76%.

What about the Activity [40] of the same compound?
The Activity was 1570 µL⁻¹.

What about the Vd [41] of the same compound?
Its Vd is 1.4 L/kg.

What about the Activity [42] of the same compound?
Its Activity is 79%.

What about the Activity [43] of the same compound?
Its Activity is “Active”.

What about the Activity [44] of the same compound?
The Activity was 78%.

What about the Activity [45] of the same compound?
Its Activity is 1600 µL⁻¹.
